# High-throughput results from PubChem BioAssay.
# DNA FID counter: compounds displacing fluorescent DNA intercalator, primary screen, artefact control for HCV NS3 helicase inhibitor project, biochemical, FID fluorescence; inhibition, % at 7.9 µM; DNA fluorescent intercalator displacement; hit rate 0.17% among 290,000; in the data active = inhibition above about 37%;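 note: 0% = vehicle and 100% = reference compound; higher means more ethidium bromide displaced from hairpin DNA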
# RAD54 inh: inhibitors of human RAD54 branch migration, primary screen, biochemical, fluorescence, single point. DNA repair and recombination protein RAD54-like (Homo sapiens), Q92698. hit rate 0.14% among 360,000. RAD54 Holliday junction branch migration, FAM/BHQ fluorescence. inhibition, % at 10.4 µM;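 active = mean normalized replicate activity at least 40 and at least half of replicates scoring 40 or more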;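 note: 0% = median of neutral control wells and 100% = median of positive control wells; inhibitors cause a drop in the FAM fluorescence signal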
# Target sequence (Q92698 whole entry, looked up): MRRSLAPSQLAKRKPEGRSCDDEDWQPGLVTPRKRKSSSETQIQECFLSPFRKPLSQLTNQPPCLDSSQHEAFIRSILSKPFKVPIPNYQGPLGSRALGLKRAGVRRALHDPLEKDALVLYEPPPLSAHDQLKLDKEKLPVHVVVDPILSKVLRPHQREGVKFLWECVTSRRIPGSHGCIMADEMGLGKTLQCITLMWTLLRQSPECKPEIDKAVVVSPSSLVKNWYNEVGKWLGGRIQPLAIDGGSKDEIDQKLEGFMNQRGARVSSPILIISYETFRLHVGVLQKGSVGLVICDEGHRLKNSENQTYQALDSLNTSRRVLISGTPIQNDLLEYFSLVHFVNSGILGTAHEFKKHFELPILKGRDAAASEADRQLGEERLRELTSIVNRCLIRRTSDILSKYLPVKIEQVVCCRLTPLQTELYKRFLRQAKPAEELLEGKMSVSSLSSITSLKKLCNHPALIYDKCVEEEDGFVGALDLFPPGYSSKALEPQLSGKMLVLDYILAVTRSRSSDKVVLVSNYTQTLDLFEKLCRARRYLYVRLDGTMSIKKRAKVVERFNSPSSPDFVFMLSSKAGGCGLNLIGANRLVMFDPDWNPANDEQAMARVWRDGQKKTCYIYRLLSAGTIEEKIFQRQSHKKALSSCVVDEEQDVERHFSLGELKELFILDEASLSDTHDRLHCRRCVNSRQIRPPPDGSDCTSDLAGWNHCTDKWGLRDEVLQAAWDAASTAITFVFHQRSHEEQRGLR
# IMP-1 inh: IMP-1 metallo-beta-lactamase inhibitors, primary screen, biochemical, epi-absorbance readout, Pseudomonas aeruginosa enzyme; metallo-beta-lactamase IMP-1 (Pseudomonas aeruginosa); purified IMP-1, nitrocefin hydrolysis, epi-absorbance fluorescence; inhibition, % at 5.6 µM; hit rate 0.45% among 290,000;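 active = inhibition above the mean plus 3 SD of all compounds in the same screening run, cut at about 4.5% in these data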;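 note: 0% = IMP-1 with DMSO and 100% = DMSO wells lacking enzyme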
#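 system = purified recombinant IMP-1 beta-lactamase | amount = 0.2 nM IMP-1, as dispensed | medium = HEPES buffer pH 7.1 with ZnSO4 and Brij 35 | times = 25 °C, 15 min preincubation, 25 min reaction | detection = plate fluorescence quenching by hydrolysis product, ex 480/em 530 nm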
# VIM-2 inhibitor: VIM-2 metallo-beta-lactamase inhibitors, primary screen, biochemical, epi-absorbance readout, Pseudomonas aeruginosa enzyme; purified VIM-2, nitrocefin hydrolysis, epi-absorbance fluorescence; inhibition, % at 5.6 µM; hit rate 0.89% among 290,000;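 active = inhibition above the mean of all tested compounds plus 3 SD, cutoff set per screening run, cut at about 7.5% in these data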;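 note: red hydrolysis product quenches plate fluorescence so inhibitors raise well fluorescence; 0% = enzyme with DMSO and 100% = DMSO without enzyme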
# PvdQ acylase: P. aeruginosa PvdQ acylase inhibitors, primary screen, biochemical, fluorescence, plate reader and imaging, single point; purified PvdQ acylase; inhibition, % at 10 µM; hit rate 0.063% among 340,000; in the data active = inhibition above about 30%, passing the limit was not always enough;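 note: 0% = vehicle neutral wells and 100% = reference inhibitor wells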
# The depositor's hits bear a star; nt = no result given. Rows were chosen to be rich in hits. Some 1% of all compounds tested hit in one or more screens of this group.
SMILES,DNA FID counter,RAD54 inh,IMP-1 inh,VIM-2 inhibitor,PvdQ acylase
N#CC(c1ccc(Cl)nn1)c1ccccc1Cl (stereo not given),-2.5,3.3,-2.6,-5.2,108.2*
O=C(CSc1ncn[nH]1)Nc1ccccc1C(=O)O,7.4,6.1,-2.9,-1.6,-13.5
O=C(CCN1CCCCC1)NCC[C@@H]1CC[C@@H](NS(=O)(=O)c2cccc(F)c2)[C@H](CO)O1,nt,3.2,nt,nt,nt
CSc1nc2c(c(-c3ccc(O)cc3)c1C#N)CCC2,-3.8,-9.0,-4.4,7.8*,-8.6
CCn1c(=O)c(CCC(=O)N2CCOCC2)c(C)c2c(C)nn(-c3ccccc3)c21,-45.0,-8.5,-1.1,8.4*,-10.7
O=C(COC(=O)c1ccccc1Br)NCCC1=CCCCC1,-23.4,13.7,-3.0,-1.6,-8.3
Cc1scc(-c2n[nH]c(=S)n2Cc2ccccc2)c1C,-23.0,nt,-6.8,-3.9,1.4
O=C(NCc1cccnc1)C1c2ccccc2C(=O)N1Cc1ccccc1 (stereo not given),-5.5,1.6,-1.8,-0.3,-9.2
O=C(O)c1ccc(S(=O)(=O)c2ccc3c(c2)C(=O)N(NC(=O)c2ccncc2)C3=O)cc1,-2.0,-3.2,-1.0,-3.6,-13.5
CCCNC(=O)Nc1ccc2c(c1)C(=O)N(C)C[C@H](OC)[C@H](C)CN(Cc1ccc(-c3ccccn3)cc1)[C@@H](C)CO2,nt,-0.6,nt,nt,nt
O=C(Nc1ccccc1F)N[C@@H]1CC[C@@H](CCNS(=O)(=O)c2ccc(Cl)cc2)O[C@H]1CO,nt,-1.9,nt,nt,nt
CCCNC(=O)C[C@H]1CC[C@@H]2[C@H](COC[C@H](O)CN2C(=O)c2cccnc2)O1,nt,8.8,nt,nt,nt
C=CCn1c(-c2cccc3ccccc23)n[nH]c1=S,-9.4,-0.9,-4.5,-5.5,-10.8
N=c1c(S(=O)(=O)c2ccccc2)cc2c(=O)n3ccccc3nc2n1Cc1cccnc1,nt,1.9,nt,nt,-4.8
C[C@@H]1CCCCO[C@H](CN(C)S(=O)(=O)c2cccs2)[C@@H](C)CN([C@H](C)CO)C(=O)c2cc(NS(=O)(=O)c3cn(C)cn3)ccc2O1,nt,2.8,nt,nt,nt
NS(=O)(=O)c1ccc(NC(=S)NC(=O)c2ccc(Br)o2)cc1,14.7,-1.4,-4.4,-3.2,3.8
CCc1ccc2c(CC(=O)Nc3nnc(C4CC4)s3)coc2c1,-10.6,nt,61.0*,-3.3,-11.8
CCc1nc(SCC(=O)N2CCN(C(=O)c3ccco3)CC2)c2c3c(sc2n1)CCCC3,-6.5,4.5,-1.6,9.7*,-7.9
CC=Cc1ccc2n(c1=O)C[C@@H]1[C@@H](CO)[C@H](C(=O)NC3CCC3)N(S(C)(=O)=O)[C@H]21 (mixture of isomers),nt,6.5,nt,nt,nt
CCCNC(=O)[C@@H]1[C@@H](CO)[C@@H]2Cn3c(ccc(-c4ccccc4)c3=O)[C@@H]2N1C(=O)c1ccccc1F,nt,0.1,nt,nt,nt
C[C@H]1CN([C@@H](C)CO)C(=O)Cc2cc(NC(=O)Cc3ccccc3)ccc2O[C@@H]1CN(C)C,nt,14.8,nt,nt,nt
Cc1ccc(CC2CC(=O)N(c3nc4ccccc4n3C)C2=O)cc1 (stereo not given),-4.6,nt,13.5*,-1.7,-9.2
C[C@H]1CN([C@@H](C)CO)C(=O)c2cc(NS(=O)(=O)c3ccc(Cl)cc3)ccc2O[C@H]1CN(C)C,nt,7.3,nt,nt,nt
CN(C)S(=O)(=O)NCCNC(=O)c1cc(OCC(F)(F)F)ccc1OCC(F)(F)F,-5.4,nt,-3.8,-1.5,-6.3
CN(C)c1ccnc2sc3c(NCC(O)CO)ncnc3c12 (stereo not given),-7.9,nt,-1.0,8.3*,-11.4
SMILES,DNA FID counter,RAD54 inh,IMP-1 inh,VIM-2 inhibitor,PvdQ acylase
C[C@@H]1CN([C@@H](C)CO)C(=O)c2cc(-c3ccccc3F)cnc2O[C@H]1CN(C)C(=O)C1CCC1,nt,1.7,nt,nt,nt
CCOc1cc(C(=O)OCC(=O)N(C)c2ccccc2)cc(OCC)c1OCC,-39.4,-1.6,12.2*,0.4,8.6
CC1(C)Oc2ccc3ccc(=O)oc3c2-c2cnoc21,-0.7,-3.1,-2.9,-2.2,9.8
O=C(C[C@H]1C[C@H]2c3cc(NC(=O)Nc4ccc(C(F)(F)F)cc4)ccc3O[C@H]2[C@H](CO)O1)NCc1cc(F)ccc1F,nt,12.7,nt,nt,nt
COc1cccc(-c2nn(C)c3sc(C(=O)NCc4ccc5c(c4)OCO5)cc23)c1,-17.3,-0.6,-3.4,-1.9,-8.4
CC(C)CNC(=O)COC(=O)c1c2c(nc3ccccc13)/C(=C/c1cccs1)CC2,-14.8,-4.1,6.7*,3.8,-9.2
COCC(=O)N1CCCC(N(C)CCc2ccc(OC)c(OC)c2)C1 (stereo not given),-1.9,-16.6,8.0*,-2.2,-4.3
Cc1cccc2sc(N(CCCN(C)C)C(=O)c3ccc(S(=O)(=O)N4CCc5ccccc5C4)cc3)nc12,38.2*,9.0,-0.1,-2.4,-8.0
Cc1ccc(S(=O)(=O)N/N=C/c2ccccc2F)cc1[N+](=O)[O-],7.1,-1.1,5.9*,-0.8,8.7
N#CC1CCN(C(=O)c2ccc3c(Cl)c4c(nc3c2)CCCC4)CC1,-41.6,-2.5,-0.9,1.1,-8.2
N#CC(c1ccc(=O)[nH]n1)c1ccc(Cl)cc1Cl (stereo not given),-7.5,nt,-2.5,-2.2,5.2
COc1ccc(NC(=O)Nc2ccc3c(c2)CC(=O)N([C@H](C)CO)C[C@H](C)[C@@H](CN(C)Cc2ccc(Oc4ccccc4)cc2)O3)cc1,nt,-1.2,nt,nt,nt
CC(C)Cc1nnc(NC(=O)CCS(=O)(=O)c2ccc(Cl)cc2)s1,-28.3,2.7,-2.4,8.7*,-18.6
COc1ccc(NC(=O)N(C)C[C@H]2OCCCC[C@@H](C)Oc3ccc(NC(=O)Nc4ccc5c(c4)OCO5)cc3C(=O)N([C@@H](C)CO)C[C@H]2C)cc1,nt,-13.5,nt,nt,nt
Cc1ccc(Cn2cc(CCC(=O)O)c3ccccc32)cc1,-30.7,-15.9,13.0*,4.5,-21.3
COc1cccc2c1NC(C(=O)O)C1CC=CC21 (stereo not given),-18.7,nt,1.9,9.5*,-17.4
Cc1nc2c(c(=O)c3ccccc3n2C)c(=O)n1-c1ccc(F)cc1,-9.5,nt,-0.9,8.0*,-8.9
CCOCCCNC(=O)c1ccc(/C=C2\Oc3ccccc3N(C)C2=O)cc1,-26.1,-10.0,-0.4,7.7*,-9.2
COC(=O)c1cc(C(=O)OC)cc(N2C(=O)CC(NNC(=O)c3ccccc3Cl)C2=O)c1 (stereo not given),-32.4,nt,-0.7,9.6*,-8.5
Cc1cccc(NC(=O)[C@H](Cc2c[nH]c3ccccc23)NC(=O)[C@@H]2Cc3ccccc3CN2)c1,8.4,7.6,-2.8,-2.7,-11.1
O=C(Nc1ccc(Cl)c(Cl)c1)c1ccc(Cl)c(Cl)c1,-3.5,-3.6,-1.3,-1.0,-12.0
O=C(O)CC(C(=O)O)N1C(=O)/C(=C/c2ccc(-c3nc4ccccc4s3)o2)SC1=S (stereo not given),1.9,-8.0,5.6*,-1.4,5.8
COc1ccc(-c2csc(NC(=O)Cc3cccc4ccccc34)c2C(=O)O)cc1,-25.1,nt,7.7*,0.3,-10.3
Cc1cc(NC(=O)Nc2cccc(Cl)c2)no1,nt,-1.9,nt,nt,nt
NC(N)=NN=C1c2ccccc2-c2ccccc21,11.0,81.6*,-3.3,0.7,-13.2
